Assay results as given in ChEMBL document CHEMBL1131409, “Human telomerase inhibition by regioisomeric disubstituted amidoanthracene-9,10-diones” (J Med Chem, 1998).
pIC50: −log10 of the molar value.

Columns and labels:
[1] = target: Telomerase reverse transcriptase (Homo sapiens, UniProt O14746); assay: Inhibitory activity of telomerase was measured using the TRAP assay.
Procedure, shortened: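 Cell-free modified TRAP with extracts from exponentially growing A2780 ovarian carcinoma cells. 0.04 μg protein was incubated with TS primer, dNTPs (50 μM each) and [α-32P]dCTP in TRAP buffer (pH 8.3, 68 mM KCl) ± agent, up to 50 μM final, for 20 min at 25 °C. Then 80 °C for 5 min, CX primer plus Taq, 31 PCR cycles. Products read by gel phosphorimaging/autoradiography or filter scintillation counting. IC50 taken as 50% inhibition relative to controls.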

CH1 = assay: In vitro cytotoxicity against CH1 ovarian cells using the sulforhodamine B(SRB) assay.; assay type: functional, cell-based; details: Homo sapiens
Procedure, shortened: (§1)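 SRB growth assay. 3000–6000 cells were seeded and attached overnight. Agents were dissolved at 500 μM in water and added in quadruplicate at final 0.05, 0.25, 1, 5 and 25 μM. After 96 h, cells were fixed with cold 10% TCA and stained with 0.4% SRB. A540 was expressed as percent of untreated control and the 50% growth-inhibitory concentration was derived.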

SK-OV-3 = assay: In vitro cytotoxicity against SKOV-3 ovarian cells using the sulforhodamine B(SRB) assay.; assay type: functional, cell-based; details: Homo sapiens; procedure, shortened: as §1
A2780 = assay: In vitro cytotoxicity against A2780 ovarian cells using the sulforhodamine B(SRB) assay.; assay type: functional, cell-based; details: Homo sapiens; procedure, shortened: as §1

Chain of Telomerase reverse transcriptase (O14746 whole entry): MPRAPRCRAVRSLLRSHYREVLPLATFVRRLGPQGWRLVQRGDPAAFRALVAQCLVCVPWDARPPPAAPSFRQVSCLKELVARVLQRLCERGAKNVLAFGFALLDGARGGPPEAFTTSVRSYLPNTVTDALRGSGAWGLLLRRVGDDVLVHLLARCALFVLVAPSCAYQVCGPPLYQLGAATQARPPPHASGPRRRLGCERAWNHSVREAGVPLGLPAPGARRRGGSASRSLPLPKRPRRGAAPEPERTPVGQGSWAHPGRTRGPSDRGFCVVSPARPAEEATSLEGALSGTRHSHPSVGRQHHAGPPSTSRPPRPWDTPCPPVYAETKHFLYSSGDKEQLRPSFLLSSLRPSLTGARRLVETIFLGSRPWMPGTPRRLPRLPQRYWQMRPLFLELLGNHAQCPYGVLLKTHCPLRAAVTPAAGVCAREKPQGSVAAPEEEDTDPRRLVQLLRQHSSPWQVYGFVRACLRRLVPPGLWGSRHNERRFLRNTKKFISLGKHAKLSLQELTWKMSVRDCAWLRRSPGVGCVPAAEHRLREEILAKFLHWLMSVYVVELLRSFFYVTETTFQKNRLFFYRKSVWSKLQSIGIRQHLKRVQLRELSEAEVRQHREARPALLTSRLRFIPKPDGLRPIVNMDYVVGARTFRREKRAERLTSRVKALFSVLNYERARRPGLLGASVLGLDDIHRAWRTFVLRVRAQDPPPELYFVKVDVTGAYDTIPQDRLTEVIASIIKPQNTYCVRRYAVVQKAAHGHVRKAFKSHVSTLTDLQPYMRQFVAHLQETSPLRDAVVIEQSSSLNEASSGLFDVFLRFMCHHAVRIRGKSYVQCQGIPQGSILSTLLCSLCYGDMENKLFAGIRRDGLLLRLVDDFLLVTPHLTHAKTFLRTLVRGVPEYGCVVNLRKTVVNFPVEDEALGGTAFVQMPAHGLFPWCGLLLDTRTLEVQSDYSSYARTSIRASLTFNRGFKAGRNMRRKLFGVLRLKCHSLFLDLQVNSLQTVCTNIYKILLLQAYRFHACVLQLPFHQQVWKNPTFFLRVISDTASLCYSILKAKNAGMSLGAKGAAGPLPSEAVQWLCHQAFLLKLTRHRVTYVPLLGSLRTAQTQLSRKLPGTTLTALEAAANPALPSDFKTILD

pIC50 [1] | Structure (SMILES) | pIC50 (CH1) | pIC50 (SK-OV-3) | pIC50 (A2780)
5.15 | C[N+](C)(C)CCC(=O)Nc1ccc(NC(=O)CC[N+](C)(C)C)c2c1C(=O)c1ccccc1C2=O |  |  | 
 | CCN(CC)CCC(=O)Nc1ccc(NC(=O)CCN(CC)CC)c2c1C(=O)c1ccccc1C2=O | 6.59 | 5.85 | 6.70
4.88 | C[N+]1(CCC(=O)Nc2cccc3c2C(=O)c2cccc(NC(=O)CC[N+]4(C)CCOCC4)c2C3=O)CCOCC1 | 5.74 | 5.54 | 5.72
5.30 | C[N+]1(CCC(=O)Nc2ccc(NC(=O)CC[N+]3(C)CCCC3)c3c2C(=O)c2ccccc2C3=O)CCCC1 | 5.35 | 4.43 | 5.82
 | O=C(CCN1CCCC1)Nc1cccc2c1C(=O)c1cccc(NC(=O)CCN3CCCC3)c1C2=O | 6.44 | 6.28 | 6.49
 | C[N+]1(CCC(=O)Nc2ccc3c(c2)C(=O)c2ccc(NC(=O)CC[N+]4(C)CCCC4)cc2C3=O)CCCC1 | 5.87 | 5.70 | 6.25
< 4.30 | O=C(CCN1CCOCC1)Nc1cccc2c1C(=O)c1c(NC(=O)CCN3CCOCC3)cccc1C2=O | 4.67 | < 4.60 | < 4.60
5.09 | C[N+]1(CCC(=O)Nc2cccc3c2C(=O)c2c(NC(=O)CC[N+]4(C)CCCC4)cccc2C3=O)CCCC1 | 5.77 | 5.30 | 6.22
5.51 | CC[N+](C)(CC)CCC(=O)Nc1ccc(NC(=O)CC[N+](C)(CC)CC)c2c1C(=O)c1ccccc1C2=O | 5.20 | < 4.60 | 5.37
5.07 | C[N+]1(CCC(=O)Nc2cccc3c2C(=O)c2cccc(NC(=O)CC[N+]4(C)CCCCC4)c2C3=O)CCCCC1 | 5.68 | 5.08 | 5.70
5.43 | O=C(CCN1CCCCC1)Nc1cccc2c1C(=O)c1c(NC(=O)CCN3CCCCC3)cccc1C2=O | 5.71 | 5.63 | 6.27
< 4.30 | O=C(CCN1CCOCC1)Nc1cccc2c1C(=O)c1cccc(NC(=O)CCN3CCOCC3)c1C2=O | < 4.60 | < 4.60 | < 4.60
5.00 | C[N+]1(CCC(=O)Nc2cccc3c2C(=O)c2c(NC(=O)CC[N+]4(C)CCOCC4)cccc2C3=O)CCOCC1 | 6.24 | 5.59 | 6.29
5.57 | CCN(CC)CCC(=O)Nc1cccc2c1C(=O)c1cccc(NC(=O)CCN(CC)CC)c1C2=O | 6.49 | 6.21 | 6.49
4.84 | C[N+](C)(C)CCC(=O)Nc1ccc2c(c1)C(=O)c1cc(NC(=O)CC[N+](C)(C)C)ccc1C2=O | 5.89 | 5.40 | 6.36
5.70 | O=C(CCN1CCCC1)Nc1ccc2c(c1)C(=O)c1cc(NC(=O)CCN3CCCC3)ccc1C2=O | 5.74 | 5.64 | 5.92
5.64 | O=C(CCN1CCCCC1)Nc1cccc2c1C(=O)c1cccc(NC(=O)CCN3CCCCC3)c1C2=O | 6.38 | 6.09 | 6.36
5.19 | CN(C)CCC(=O)Nc1cccc2c1C(=O)c1c(NC(=O)CCN(C)C)cccc1C2=O | 5.87 | 5.78 | 6.48
4.78 | C[N+]1(CCC(=O)Nc2ccc3c(c2)C(=O)c2cc(NC(=O)CC[N+]4(C)CCOCC4)ccc2C3=O)CCOCC1 | 5.96 | 5.53 | 6.28
5.12 | CC[N+](C)(CC)CCC(=O)Nc1cccc2c1C(=O)c1c(NC(=O)CC[N+](C)(CC)CC)cccc1C2=O | 5.78 | 5.34 | 6.26
4.88 | C[N+](C)(C)CCC(=O)Nc1cccc2c1C(=O)c1cccc(NC(=O)CC[N+](C)(C)C)c1C2=O | 5.76 | 5.24 | 5.77

pIC50 [1] | Structure (SMILES) | pIC50 (CH1) | pIC50 (SK-OV-3) | pIC50 (A2780)
5.38 | CCN(CC)CCC(=O)Nc1cccc2c1C(=O)c1c(NC(=O)CCN(CC)CC)cccc1C2=O | 5.28 | 5.28 | 6.19
 | CC[N+](C)(CC)CCC(=O)Nc1ccc2c(c1)C(=O)c1ccc(NC(=O)CC[N+](C)(CC)CC)cc1C2=O | 5.72 | 5.19 | 5.68
4.80 | C[N+]1(CCC(=O)Nc2ccc3c(c2)C(=O)c2cc(NC(=O)CC[N+]4(C)CCCC4)ccc2C3=O)CCCC1 | 5.80 | 5.33 | 6.32
5.11 | C[N+]1(CCC(=O)Nc2ccc3c(c2)C(=O)c2cc(NC(=O)CC[N+]4(C)CCCCC4)ccc2C3=O)CCCCC1 | 5.98 | 5.66 | 6.74
 | O=C(CCN1CCOCC1)Nc1ccc2c(c1)C(=O)c1ccc(NC(=O)CCN3CCOCC3)cc1C2=O | 4.85 | < 4.60 | < 4.60
5.11 | C[N+]1(CCC(=O)Nc2cccc3c2C(=O)c2c(NC(=O)CC[N+]4(C)CCCCC4)cccc2C3=O)CCCCC1 | 5.95 | 5.34 | 6.28
5.74 | O=C(CCN1CCCC1)Nc1ccc2c(c1)C(=O)c1ccc(NC(=O)CCN3CCCC3)cc1C2=O | 4.31 | 4.42 | 4.41
5.06 | C[N+]1(CCC(=O)Nc2cccc3c2C(=O)c2cccc(NC(=O)CC[N+]4(C)CCCC4)c2C3=O)CCCC1 | 5.65 | 5.00 | 5.66
4.77 | CC[N+](C)(CC)CCC(=O)Nc1cccc2c1C(=O)c1cccc(NC(=O)CC[N+](C)(CC)CC)c1C2=O | 5.69 | 5.00 | 5.72
 | O=C(CCN1CCCC1)Nc1ccc(NC(=O)CCN2CCCC2)c2c1C(=O)c1ccccc1C2=O | 7.72 | 6.41 | 8.60
5.46 | CCN(CC)CCC(=O)Nc1ccc2c(c1)C(=O)c1ccc(NC(=O)CCN(CC)CC)cc1C2=O | 5.50 | 5.50 | 5.63
5.89 | CN(C)CCC(=O)Nc1cccc2c1C(=O)c1cccc(NC(=O)CCN(C)C)c1C2=O | 6.43 | 6.21 | 6.46
5.36 | C[N+](C)(C)CCC(=O)Nc1cccc2c1C(=O)c1c(NC(=O)CC[N+](C)(C)C)cccc1C2=O | 5.85 | 5.66 | 6.28
< 4.70 | CC[N+](C)(CC)CCC(=O)Nc1ccc2c(c1)C(=O)c1cc(NC(=O)CC[N+](C)(CC)CC)ccc1C2=O | 5.95 | 5.70 | 6.48
 | O=C(CCN1CCCC1)Nc1cccc2c1C(=O)c1c(NC(=O)CCN3CCCC3)cccc1C2=O | 5.89 | 5.92 | 6.53
5.39 | CN(C)CCC(=O)Nc1ccc2c(c1)C(=O)c1ccc(NC(=O)CCN(C)C)cc1C2=O |  |  | 
5.51 | O=C(CCN1CCCCC1)Nc1ccc2c(c1)C(=O)c1cc(NC(=O)CCN3CCCCC3)ccc1C2=O | 5.50 | 5.43 | 6.32
5.33 | CN(C)CCC(=O)Nc1ccc2c(c1)C(=O)c1cc(NC(=O)CCN(C)C)ccc1C2=O | 5.36 | 5.38 | 5.68
5.37 | CCN(CC)CCC(=O)Nc1ccc2c(c1)C(=O)c1cc(NC(=O)CCN(CC)CC)ccc1C2=O | 5.34 | 5.14 | 5.68
< 4.30 | O=C(CCN1CCOCC1)Nc1ccc2c(c1)C(=O)c1cc(NC(=O)CCN3CCOCC3)ccc1C2=O | 5.12 | < 4.00 | 5.28
